Consider 9 compounds from ChEMBL document CHEMBL2069298, “Putative mycobacterial efflux inhibitors from the seeds of Aframomum melegueta” (J Nat Prod, 2012).

Structures are written as SMILES. Values after ≈ are worked out from the molar mass of the structure shown.

The subject of test [1] is Mycolicibacterium smegmatis MC2 155. Kind of test: Inhibition of Multidrug resistance efflux pump in Mycobacterium smegmatis str. MC2 155 ATCC 700084 assessed as increase in normalized ethidium bromide fluorescence efflux at 0.5 MIC level by fluorimetric assay (reference value: 0.581 +/- 0.051 ratio). In outline: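 Cells grown in 7H9 T ADC at 37 °C and loaded with 4 mg/L EtBr plus 256 mg/L verapamil. EtBr efflux followed fluorometrically in a microtiter plate with compounds at half their 7H9 T ADC MIC. Normalized fluorescence is the mean of the last 10 min of four assays, compared with the EtBr control.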

Test [2] shares this test system. The test can be described thus: Inhibition of Multidrug resistance efflux pump in Mycobacterium smegmatis str. MC2 155 ATCC 700084 assessed as reduction in ciprofloxacin bromide MIC presence of test compound at 64 mg/L. Summed up:
(§1)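 Broth dilution in MHB with strain mc2 155 from blood agar. Modulator at half its MHB MIC was included in the medium while the antibiotic or EtBr was serially diluted. Inoculum 5 × 10^5 cfu/mL. MTT read-out after 72 h at 37 °C. Value is the fold change in MIC.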

Test [3] shares this test system. The test can be described thus: Inhibition of Multidrug resistance efflux pump in Mycobacterium smegmatis str. MC2 155 ATCC 700084 assessed as reduction in ethidium bromide MIC presence of test compound at 64 mg/L. In outline:
as §1

The test system is the same in test [4]. Kind of test: Inhibition of Multidrug resistance efflux pump in Mycobacterium smegmatis str. MC2 155 ATCC 700084 assessed as reduction in rifampicin bromide MIC presence of test compound at 64 mg/L. Summed up:
as §1

The test system is the same in test [5]. The test can be described thus: Inhibition of Multidrug resistance efflux pump in Mycobacterium smegmatis str. MC2 155 ATCC 700084 assessed as fractional inhibitory concentration index in presence of rifampicin. Summed up: (§2)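 Combination testing in MHB broth dilution against mc2 155. Either the modulator or the antibiotic (EtBr or rifampicin) was held in the medium while the partner was serially diluted. 5 × 10^5 cfu/mL inoculum, MTT read-out after 72 h at 37 °C. Fractional inhibitory concentration index derived from the combined MICs.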

Test [6] shares this test system. The test can be described thus: Inhibition of Multidrug resistance efflux pump in Mycobacterium smegmatis str. MC2 155 ATCC 700084 assessed as increase in relative ethidium bromide fluorescence accumulation at 0.5 MIC level by fluorimetric assay (reference value: 6057.1 +/- 508.6 RFU). Summed up:
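Cells grown in 7H9 T with 10% ADC at 37 °C. Compounds at half their 7H9 T ADC MIC, with 0.5 mg/L EtBr and 0.4% glucose at 37 °C. Fluorescence tracked in a microtiter plate until steady state. Relative fluorescence is the mean of the last 10 min of four assays, compared with the EtBr-only control.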

The test system is the same in test [7]. Kind of test: Inhibition of Multidrug resistance efflux pump in Mycobacterium smegmatis str. MC2 155 ATCC 700084 assessed as fractional inhibitory concentration index in presence of ethidium bromide. In outline: as §2
The subject of test [8] is Mycolicibacterium smegmatis. Kind of test: Antimicrobial activity against Mycobacterium smegmatis str. MC2 155 ATCC 700084 incubated for 72 hrs in Mueller-Hinton broth medium by MTT assay. It counts as functional. As to conditions: MC2 155 ATCC 700084, 72 h. Summed up:
(§3)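 M. smegmatis mc2 155 grown on Columbia blood agar with 5% horse blood at 37 °C. Compounds in DMSO, serially diluted in Mueller-Hinton broth or 7H9 T ADC. Inoculum set to McFarland 0.5, then 5 × 10^5 cfu/mL, mixed 1:1 with the dilutions. Read with MTT after 72 h at 37 °C. MIC is the lowest concentration inhibiting growth.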

Test [9] deals with Mycolicibacterium smegmatis. Kind of test: Antimicrobial activity against Mycobacterium smegmatis str. MC2 155 ATCC 700084 incubated for 72 hrs in 7H9 T medium supplemented with 10% Middlebrook ADC enrichment by MTT assay. It counts as functional. The note with it: MC2 155 ATCC 700084, 72 h. Summed up: as §3
In general terms: Tetrazolium dyes change colour on reduction, which living cells bring about.

Test [10] relates to Mycolicibacterium smegmatis MC2 155. The test can be described thus: Inhibition of Multidrug resistance efflux pump in Mycobacterium smegmatis str. MC2 155 ATCC 700084 assessed as reduction in isoniazid bromide MIC presence of test compound at 64 mg/L. In outline:
as §1

For test [11] the test system is unchanged. The test can be described thus: Inhibition of Multidrug resistance efflux pump in Mycobacterium smegmatis str. MC2 155 ATCC 700084 assessed as reduction in ethambutol bromide MIC presence of test compound at 64 mg/L. In outline:
as §1

Test [12] shares this test system. Kind of test: Inhibition of Multidrug resistance efflux pump in Mycobacterium smegmatis str. MC2 155 ATCC 700084 assessed as reduction in ethambutol bromide MIC presence of test compound at 16 mg/L. Summed up:
as §1

Test [13] shares this test system. Kind of test: Inhibition of Multidrug resistance efflux pump in Mycobacterium smegmatis str. MC2 155 ATCC 700084 assessed as reduction in rifampicin bromide MIC presence of test compound at 16 mg/L. Summed up: as §1
The test system is the same in test [14]. Kind of test: Inhibition of Multidrug resistance efflux pump in Mycobacterium smegmatis str. MC2 155 ATCC 700084 assessed as reduction in isoniazid bromide MIC presence of test compound at 16 mg/L. In outline: as §1
A short description of test [15]: (§4) Inhibition of Multidrug resistance efflux pump in Mycobacterium smegmatis str. MC2 155 ATCC 700084 assessed as increase in normalized ethidium bromide fluorescence efflux at 0.5 MIC level by fluorimetric assay. Further details: species or system Mycolicibacterium smegmatis MC2 155.
Test [16] concerns Mycolicibacterium smegmatis MC2 155. The test can be described thus: Inhibition of Multidrug resistance efflux pump in Mycobacterium smegmatis str. MC2 155 ATCC 700084 assessed as reduction in ciprofloxacin bromide MIC presence of test compound at 16 mg/L. In outline:
as §1

Test [17] has the same test system. Kind of test: Inhibition of Multidrug resistance efflux pump in Mycobacterium smegmatis str. MC2 155 ATCC 700084 assessed as reduction in ethidium bromide MIC presence of test compound at 16 mg/L. Summed up:
as §1

Test [18] has the same test system. The test can be described thus: Inhibition of Multidrug resistance efflux pump in Mycobacterium smegmatis str. MC2 155 ATCC 700084 assessed as reduction in ethidium bromide MIC presence of test compound at 32 mg/L. Summed up: as §1
Test [19] shares this test system. Kind of test: Inhibition of Multidrug resistance efflux pump in Mycobacterium smegmatis str. MC2 155 ATCC 700084 assessed as reduction in ciprofloxacin bromide MIC presence of test compound at 32 mg/L. In outline:
as §1

For test [20] the test system is unchanged. Kind of test: Inhibition of Multidrug resistance efflux pump in Mycobacterium smegmatis str. MC2 155 ATCC 700084 assessed as reduction in rifampicin bromide MIC presence of test compound at 32 mg/L. Summed up:
as §1

The test system is the same in test [21]. Kind of test: Inhibition of Multidrug resistance efflux pump in Mycobacterium smegmatis str. MC2 155 ATCC 700084 assessed as reduction in ethambutol bromide MIC presence of test compound at 32 mg/L. Summed up: as §1
The test system is the same in test [22]. Kind of test: Inhibition of Multidrug resistance efflux pump in Mycobacterium smegmatis str. MC2 155 ATCC 700084 assessed as reduction in isoniazid bromide MIC presence of test compound at 32 mg/L. Summed up: as §1
For test [23] the test system is unchanged. Described as §4.

As a reminder, the MIC is the least concentration at which growth counts as inhibited. Higher therefore signals a less susceptible organism. Consider `CCCCCC(=O)CC(=O)CCc1ccc(O)c(OC)c1`, for which, in [1], the Ratio amounted to 0.789. The fold change (FC) in test [2] was determined as 2; in test [3], 8; in [4], 4; in test [10], 2; in [11] it was 1. In addition, the fractional inhibitory concentration index (FICI) was determined as 0.5 in [5] and 0.25 in [7]. In test [6], the RFU was determined as 17800. Further, the MIC in test [8] was 128 µg/mL (≈ 438 µM); in [9], ≥ 128 µg/mL.
As a reminder, the IC50 is the point on the concentration scale where inhibition reaches its midpoint. Regarding `CCCCCCCC(O)CCc1ccc(O)c(OC)c1` (racemic), in test [1], the Ratio is 0.792. Besides, the fold change (FC) came to 2 in test [12]; 4 in test [13]; 1 in test [14]; 2 in test [16]; 4 in test [17]. Moreover, the fractional inhibitory concentration index (FICI) was 0.75 in test [5] and 0.38 in [7]. In addition, in test [6], the RFU is 24700. The figures for the minimum inhibitory concentration (MIC) in test [8] and in test [9] were 32 µg/mL (≈ 114 µM) and 128 µg/mL (≈ 456 µM), respectively. The IC50 in [15] was found to be 69.2 µM.
Consider `CCCCC[C@H](O)C[C@H](O)CCc1ccc(O)c(OC)c1`, for which the fold change (FC) in test [2] was found to be 1; in test [3] it was 2; in test [4], 1; in test [10], 1; in [11], 1. Moreover, the fractional inhibitory concentration index (FICI) in test [5] was determined as 2; in test [7], 1. Also, the MIC in test [8] and in test [9] was ≥ 128 µg/mL in each case.
For the compound `CCCCCCC[C@H](O)CC(=O)CCc1ccc(O)c(OC)c1`, in [1], the Ratio is 0.795. For the same compound, the fold change (FC) turned out to be 8 in test [18]; 2 in test [19]; 2 in test [20]; 2 in test [21]; 2 in [22]. The fractional inhibitory concentration index (FICI) in [5] was 1; in [7], 0.19. Also, the RFU in test [6] worked out at 21900. The minimal inhibitory concentration (MIC) in test [8] is 64 µg/mL (≈ 198 µM); in [9], ≥ 128 µg/mL. Besides, the IC50 in test [15] came to 83.1 µM.
As for `CCCCc1ccc(CCc2ccc(O)c(OC)c2)o1`, the Ratio in test [1] is 0.778. The fold change (FC) in test [12] was 2; in test [13], 16; in test [14], 4; in test [16], 2; in test [17], 8. Besides, the fractional inhibitory concentration index (FICI) in [5] and in test [7] was 0.19 throughout. For the same compound, the RFU in [6] was determined as 17200. The minimum inhibitory concentration (MIC) in test [8] is 32 µg/mL (≈ 117 µM); in test [9], ≥ 128 µg/mL.
Turning to `CCCCC[C@H](O)C[C@@H](O)CCc1ccc(O)c(OC)c1`, the fold change (FC) in test [2] came out at 1; in test [3], 2; in [4], 1; in test [10] it was 1; in test [11], 1. In addition, the fractional inhibitory concentration index (FICI) in test [5] turned out to be 2; in test [7], 1. Further, the MIC in test [8] and in test [9] was ≥ 128 µg/mL each time.
`CCCCC[C@H](O)CC(=O)CCc1ccc(O)c(OC)c1` [GINGEROL]: the fold change (FC) in test [2] stood at 1; in test [3] it was 2; in [4] it was 1; in test [10], 1; in test [11], 1. The results for the fractional inhibitory concentration index (FICI) in test [5] and in test [7] were 2 and 1, respectively. Also, the MIC in [8] and in test [9] was ≥ 128 µg/mL in each case.
As to `CCCCCCCC(=O)CCc1ccc(O)c(OC)c1`, the Ratio in [1] turned out to be 0.793. In addition, the fold change (FC) in test [12] was 1; in test [13], 4; in test [14], 4; in [16], 1; in test [17] it was 8. Also, the fractional inhibitory concentration index (FICI) in test [5] worked out at 0.5; in [7], 0.25. Further, in test [6], the RFU was 24600. Further, the MIC in [8] was 32 µg/mL (≈ 115 µM); in test [9], ≥ 128 µg/mL. For the same compound, the IC50 in test [15] came to 63.6 µM. For the same compound, the inhibition result in test [23] was “Dose-dependent effect”.
`CCCCC[C@H](O)CC(=O)CCc1ccc(OC)c(OC)c1`: in [1], the Ratio turned out to be 0.746. The fold change (FC) in test [2] is 1; in test [3], 2; in [4] it was 1; in test [10] it was 1; in test [11] it was 1. Also, the fractional inhibitory concentration index (FICI) in [5] was 2; in test [7] it was 0.63. In addition, the RFU in test [6] is 11800. The MIC in [8] and in test [9] was ≥ 128 µg/mL throughout.
